Bioassay records as filed in PubChem.
Diaph inh CS: diaphorase inhibitors and chemical oxidizers, primary screen, counter-screen for diaphorase-coupled primary assays, biochemical, uHTS, resorufin fluorescence | diaphorase resazurin-to-resorufin fluorescence, NADH, 16 min; bacterial (C. kluyveri) enzyme, not human | inhibition, % at 20 µM | actives 0.69% (n = 190,000) | AID 1217, 2008;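 active = primary screen inhibition at 20 µM above a set limit, cut at about 50% in these data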;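 also: plate controls were DMSO with full reaction for no effect and wells lacking NADH for full effect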
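System: Bacterial diaphorase enzyme (C. kluyveri) | Incubation: 16-min room-temperature incubation before reading | Benchmarks: No-NADH positive control and DMSO neutral control | Measured by: Resorufin fluorescence 544/590 nm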
HKDC1 inh: HKDC1 hexokinase inhibitors, primary screen, biochemical, fluorescence, uHTS. Q2TB90. AID 493160, 2011. recombinant HKDC1, G6PDH/diaphorase resazurin coupled fluorescence. actives 0.16% (n = 340,000). inhibition, % at 20 µM;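 active = inhibition above about 35% when tested at 20 µM, limit read from the data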;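 also: plate controls were DMSO wells with enzyme for no effect and DMSO wells lacking enzyme for full effect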
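Incubation: 90 min at room temperature in dark / Material: recombinant HKDC1 (HK5) hexokinase enzyme, produced in-house / Quantity: enzyme 5 µg/mL final / Compound: one dose of 20 µM, 1% DMSO / Reagent: glucose and ATP substrates / Buffer or medium: Tris pH 8.0 buffer with MgCl2, Tween-20, BSA, BME / Technique: resorufin fluorescence at 613 nm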
Diaphorase act: compounds boosting diaphorase resazurin reduction – biochemical, uHTS, resorufin fluorescence, counter-screen for diaphorase-coupled primary assays, primary screen. Diaphorase/resazurin coupled assay, 16 min; stronger effect = higher value; 1 = vehicle wells, 0 = NADH-free wells. actives 0.005% (n = 190,000). AID 1229, 2008. activation factor at 20 µM;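 active = diaphorase activity raised at least twofold by the compound at 20 µM; inactive = activation factor below 2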
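Material: bacterial diaphorase enzyme (C. kluyveri); amount: enzyme 0.07 U/mL final; reagent: NADH substrate 0.114 mM plus resazurin dye 0.1 mM, final; doses: single compound dose of 20 µM, 1% DMSO final; timing: 16 min enzyme reaction, ambient temperature; measured by: fluorescence of resorufin, 544 nm excitation, 590 nm emission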
PfG6PD inh: PfG6PD enzyme inhibitors, primary screen, biochemical, fluorescence intensity, uHTS | glucose-6-phosphate dehydrogenase-6-phosphogluconolactonase (Plasmodium falciparum 3D7) | PfGluPho enzyme, NADPH resazurin-diaphorase fluorescence | inhibition, % at 20 µM | actives 0.78% (n = 350,000);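 active = inhibition reaching at least a set limit at 20 µM in the primary screen, cut at about 59% in these data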;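 also: 0% = DMSO wells with substrate and 100% = DMSO wells lacking glucose-6-phosphate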
G6PDH counter: L. mesenteroides G6PDH inhibitors, counter-screen for G6PDH-coupled screening assays, biochemical, Leuconostoc mesenteroides enzyme; inhibition, % at 5 µM; glucose-6-phosphate dehydrogenase [Leuconostoc mesenteroides]; Purified L. mesenteroides G6PDH, diaphorase/resazurin coupled fluorescence, 45 min; actives 0.12% (n = 200,000); in the data active = inhibition above about 50%
* = called active by the depositor; nt = not tested or not shown. Compounds with a hit are over-represented: about 1.2% of the library has one in this group of screens.

SMILES | Diaph inh CS | HKDC1 inh | Diaphorase act | PfG6PD inh | G6PDH counter
CN(Cc1ccccc1)C(=O)CCS(=O)(=O)c1ccc2c(c1)NC(=O)CS2 | nt | -6.5 | nt | -3.9 | nt
CCC1C(=NO)C(CC)C(c2ccccc2)NC1c1ccccc1 (stereo unspecified) | 22.4 | 0.5 | 0.8 | 20.8 | 14.3
O=C(O)/C=C/c1ccc(S(=O)(=O)Nc2cccnc2)cc1 | nt | -3.4 | nt | -21.5 | nt
O=c1[nH]c(C2CCCN(S(=O)(=O)c3ccccc3F)C2)nc2c1nnn2Cc1ccccc1Cl (stereo unspecified) | nt | 11.4 | nt | -26.6 | nt
O=C(COc1nncc2ccccc12)NCC(F)(F)F | 14.0 | -7.3 | 0.9 | 8.8 | 3.2
O=c1[nH]c2ccc(N=Cc3c(O)ccc4cc(Br)ccc34)cc2[nH]1 | 55.1* | 8.4 | 0.4 | 28.2 | 7.6
Cc1ccc(S(=O)(=O)NCC(=O)N(c2ccccc2)C(C(=O)NCc2ccccc2)c2ccco2)cc1 (stereo unspecified) | 50.8* | -0.7 | 0.5 | -3.4 | 5.6
S=c1nc(-c2ccccc2)oc2c1CCCC2 | 65.0* | 3.5 | 0.3 | -21.9 | 3.0
CCC(C)C1=CC(=Nc2c(C)n(C)n(-c3ccccc3)c2=O)C=C(C(C)CC)C1=O (stereo unspecified) | 68.3* | -6.0 | 0.3 | 14.8 | -3.5
CCCc1ccc(/C=C2\C(=O)c3ccccc3C(O)=C2C(=O)OCC)cc1 | 45.8 | nt | 0.5 | nt | -24.0
COc1cccc(-c2nc(=S)c3c(o2)CCCC3)c1 | 29.5 | 0.0 | 0.7 | -2.2 | 4.5
CCOC(=O)c1sc(=S)n(-c2ccccc2)c1N | 0.2 | -4.5 | 1 | 5.2 | 7.3
CCOc1cc(CNc2ccc(O)cc2)ccc1OCc1ccc(Cl)cc1Cl | 65.6* | 18.9 | 0.3 | 88.1* | -38.4
CN(CCNC(=O)c1ccc(CS(=O)(=O)c2c(Cl)cccc2Cl)o1)CCc1ccccc1 | nt | -2.2 | nt | 0.1 | nt
O=C1/C(=C\c2ccc(O)c(O)c2)C(c2ccccc2)=NN1c1ccccc1 | 64.6* | 12.2 | 0.4 | -3.3 | 17.2
Cc1ccnc(SCCn2c(N3CC(C)CC(C)C3)nc3c2c(=O)n(C)c(=O)n3C)n1 (stereo unspecified) | 51.0* | 14.0 | 0.5 | -8.9 | 7.0
CCCN1C(=O)/C(=C/c2c(N3CCNC(=O)C3CC(=O)OCC)nc3c(C)cccn3c2=O)SC1=S (stereo unspecified) | nt | 12.2 | nt | 59.9* | nt
Oc1ccc(CNc2ccc(F)cc2)c2cccnc12 | 76.8* | 5.1 | 0.2 | 12.9 | 25.7
CCOC(=O)c1c(N2C(=O)C=CC2=O)sc(C)c1C | 11.7 | 0.3 | 0.9 | 66.9* | 8.4
COc1ccc(O)c(N)c1 | 61.8* | nt | 0.4 | nt | 42.4
Cc1cc2nn(-c3cccc4ccccc34)nc2cc1N | 78.4* | 25.4 | 0.2 | 12.0 | -23.3
Nc1ccc(-c2nc3ccccc3o2)cc1 | nt | -1.5 | nt | -1.3 | nt
O=c1sc2ccccc2n1COc1ccccc1 | 69.5* | -4.2 | 0.3 | -29.4 | -0.4
CN(c1ccccc1)S(=O)(=O)c1cccc(NS(=O)(=O)c2ccc(/C=C/C(=O)O)cc2)c1 | 59.1* | 1.2 | 0.4 | -60.7 | 10.1
CCC(C)n1c(C)nc2c(c1=O)c1nc3ccccc3nc1n2CCC1=CCCCC1 (stereo unspecified) | 64.1* | -8.3 | 0.4 | -25.8 | -0.8
SMILES | Diaph inh CS | HKDC1 inh | Diaphorase act | PfG6PD inh | G6PDH counter
CC(=O)Nc1ccc(NC(=O)CSc2ccc(-c3ccco3)nn2)cc1 | 59.4* | 22.5 | 0.4 | 34.4 | 0.8
CCn1c(SCC(=O)c2cc(C)n(C)c2C)nnc1-c1ccccc1 | 7.1 | -6.0 | 0.9 | 28.0 | -4.9
COc1ccc(-n2nc3cc(C)c(N)c(Br)c3n2)cc1 | 74.0* | 18.5 | 0.3 | 14.7 | 25.4
O=C(COC(=O)c1ccccc1C(=O)c1ccccc1)NCc1ccc(F)cc1 | 2.4 | 1.8 | 1 | 8.4 | -0.1
O=C(C1CCC(CNS(=O)(=O)c2cccc3nsnc23)CC1)N1CCN(c2ccccn2)CC1 (stereo unspecified) | 11.7 | -8.5 | 0.9 | 8.6 | 4.5
CC(C)(C)OC(=O)[C@H](Cc1ccccc1)NC(=O)c1nc[nH]c1C(=O)NC1CCN(C(=O)OC(C)(C)C)CC1 | 51.8* | -0.3 | 0.5 | 29.3 | 13.5
CC1CC(NS(=O)(=O)c2cc3c4c(c2)CCN4C(=O)CC3)CC(C)(C)C1 (stereo unspecified) | nt | 3.9 | nt | -21.2 | nt
Cc1ccc(-n2c(N)c(C(=O)N3CCOCC3)sc2=S)cc1 | 3.4 | -13.8 | 1 | 53.0 | 10.9
COc1cc(OC)cc(N(C(=O)CNC(=O)c2cccs2)C(C(=O)NCC2CCCO2)c2ccccc2)c1 (stereo unspecified) | nt | 2.2 | nt | 3.6 | nt
Cc1cc(-c2nc3c4c5c(sc4[nH]c(=O)n3n2)CCC5)c(C)o1 | 57.4* | 0.6 | 0.4 | -3.6 | -4.8
Cc1cc(=O)oc(C)c1C(=O)OCC(=O)c1ccc(Cl)c(Cl)c1 | 12.6 | -4.9 | 0.9 | 7.3 | -4.6
Cc1csc(NS(=O)(=O)c2cccc([N+](=O)[O-])c2)n1 | 67.3* | -6.5 | 0.3 | -2.8 | 10.5
O=C(CNC(=O)c1cccc(F)c1)N/N=C/c1ccc(O)c([N+](=O)[O-])c1 | 11.6 | 9.7 | 0.9 | -6.2 | -11.8
Cc1cccc(NC2=C/C(=N/S(=O)(=O)c3cccs3)c3ccccc3C2=O)c1 | 13.0 | 53.1* | 0.9 | 62.0* | 53.4*
C=C1C(=O)C=C2CN(C(=O)c3ccccc3)[C@@](Cc3ccc(F)cc3)(C(=O)OC)[C@@H]12 | 6.2 | 17.6 | 0.9 | 71.6* | 10.3
CC1CN(Cc2nc3ccccc3c(=O)[nH]2)CC(C)O1 (stereo unspecified) | 0.9 | 11.0 | 1 | -13.0 | 20.9
CCN(C(=O)CN1C(=O)NC(c2ccccc2)(c2ccc(C)c(C)c2)C1=O)C1CCS(=O)(=O)C1 (stereo unspecified) | nt | 4.7 | nt | 7.4 | nt
CC1OC(CC(=O)O)CC2=C1C(=O)c1c(O)cccc1C2=O (stereo unspecified) | nt | 30.8 | nt | 130.7* | nt
CCOC(=O)C1=C(O)c2ccccc2C(=O)/C1=C\c1ccc(CC)cc1 | 33.1 | 59.3* | 0.7 | 93.8* | -22.3
CSCc1c(C(=O)OCC(=O)c2ccc[nH]2)oc2ccccc12 | nt | 2.1 | nt | 3.5 | nt
Cc1c2ccccc2nc2c(F)c(NCCO)c(F)c(F)c12 | 53.1* | 6.2 | 0.5 | -17.4 | 6.4
COc1ccc(OC)c(C2CC(=O)NC(SC)=C2C#N)c1 (stereo unspecified) | 23.7 | -2.5 | 0.8 | 28.2 | 4.4
Cc1cccc(NCC(=O)N/N=C\c2ccccn2)c1 | 23.4 | -2.2 | 0.8 | 10.6 | 12.6
